Activity calls are given as the source filed them.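 The calls were made as follows: active = inhibitor of the AddAB recombination enzyme whose half-maximal inhibitory concentration is at or below 10 µM; inactive = half-maximal inhibitory concentration above 10 µM.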

The test system of the experiment is E. coli V3065 expressing H. pylori AddAB, T4 phage, OD growth. Put plainly: growth inhibition of T4-infected E. coli expressing H. pylori AddAB, late-stage follow-up, AddAB inhibitor project, absorbance, E. coli V3065, powder samples, round 2 (AID 651942). The essentials:
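Test system: E. coli V3065 carrying H. pylori addAB+; Medium: Cation Mueller Hinton broth; Reagent: mutant T4 phage, MOI 0.02; Doses: 10-point threefold series from 118.6 µM; Incubation: 60 min preincubation, 18 h post-infection, 37 °C; Measured by: optical density at 600 nm as bacterial growth measure; Control set: ciprofloxacin reference; Replicates: triplicate.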

As to `CCn1cc(C(=O)O)c(=O)c2cnc(N3CCN(C(=S)Nc4ccccc4OC)CC3)nc21`, the IC50 was 30.6 µM (inactive).
As to `CCn1cc(C(=O)O)c(=O)c2cnc(N3CCN(C(=S)Nc4cccc(C(F)(F)F)c4)CC3)nc21`, the IC50 was 1.03 µM.
For the compound `CCn1cc(C(=O)O)c(=O)c2cnc(N3CCN(C(=S)Nc4ccc(Cl)cc4)CC3)nc21`, the IC50 was 6.5 µM.
For `CCn1cc(C(=O)O)c(=O)c2cnc(N3CCN(C(=S)NCc4ccccc4)CC3)nc21`, the IC50 was 29.4 µM (inactive).
The value for `CCn1cc(C(=O)O)c(=O)c2cnc(N3CCN(C(=S)NC(=O)c4cccc(C)c4)CC3)nc21` was 19 µM (inactive).
Turning to `CCn1cc(C(=O)O)c(=O)c2cnc(N3CCN(C(=S)Nc4ccccc4F)CC3)nc21`, the IC50 was 7.65 µM.

(Values after PubChem BioAssay AID651942 (The Scripps Research Institute Molecular Screening Center, 2012).)
